From ChEMBL document CHEMBL5038594, “Structural Fine-Tuning of Desmuramylpeptide NOD2 Agonists Defines Their In Vivo Adjuvant Activity” (J Med Chem, 2021)
The source made the active and inactive calls. The rule behind the calls is not given here.

Legend:
PBMC [1] = experiment: Immunostimulatory activity in human PBMC cells assessed as increase in LPS-induced IL-1beta production at 2 uM incubated for 18 hrs by flow cytometry analysis; type: functional, cell-based
Outline: (§1)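 Human PBMCs from healthy donors, 1 × 10^6 cells/mL in RPMI 1640 with 10% FBS, treated with 2 μM compound or 0.1% DMSO, without or with LPS 10 ng/mL, for 18 h at 37 °C. Supernatant cytokines quantified by cytometric bead array (human inflammatory panel) on a flow cytometer against recombinant standards. Four independent donors. Repeated-measures one-way ANOVA with Dunnett.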

BMDC [2] = experiment: Induction of mouse BMDC-mediated ovalbumin specific CD4+ T cell activation assessed as increase in CD25 expression at 1 uM incubated for 72 hrs by CFSE staining based flow cytometric analysis; type: functional
Outline: (§2)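 BMDCs from C57BL/6 mouse tibia (7 days in GM-CSF 20 ng/mL, >90% CD11c+) pulsed 18 h with compound (1 or 10 μM) plus ovalbumin 50 μg/mL, then washed. They were cocultured 72 h with CFSE-labelled naive OT-II CD4+ T cells. CD25+/CFSE-low fraction of live Thy1.2+CD4+ cells read by flow cytometry; supernatant cytokines also measured. Duplicates of two independent experiments.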

BMDC [3] = experiment: Induction of mouse BMDC-mediated ovalbumin specific CD4+ T cell activation assessed as increase in TNF-alpha production at 10 uM incubated for 72 hrs by flow cytometric analysis; type: functional, cell-based; outline: as §2
BMDC [4] = experiment: Induction of mouse BMDC-mediated ovalbumin specific CD4+ T cell activation assessed as increase in IL-17A production at 10 uM incubated for 72 hrs by flow cytometric analysis; type: functional, cell-based; outline: as §2
PBMC [5] = experiment: Immunostimulatory activity in human PBMC cells assessed as increase in LPS-induced IL-6 production at 2 uM incubated for 18 hrs by flow cytometry analysis; type: functional, cell-based; outline: as §1
BMDC [6] = experiment: Induction of mouse BMDC-mediated ovalbumin specific CD4+ T cell activation assessed as increase in CD25 expression at 10 uM incubated for 72 hrs by CFSE staining based flow cytometric analysis; type: functional; outline: as §2
Mus musculus [7] = experiment: Immuno-adjuvant activity in NIH/OlaHsd mouse assessed as increase in ovalbumin specific […] associated IgG2a production in sera at 0.30 micromol administered subcutaneously on day 1 and as booster dose on day 21 with ovalbumin loaded neutral liposomes and measured 1 week post booster dose by ELISA; type: functional, organism-based; settings: dose 0.3 µmol, time 28.0 day
Outline: (§3)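 Groups of 5 female NIH/OlaHsd mice, 2.0–2.5 months old, immunized with ovalbumin-loaded neutral liposomes (10 μg ovalbumin per dose) containing 0.30 μmol adjuvant per dose, plus one booster dose. Serum ovalbumin-specific IgG, IgG1 and IgG2a measured 1 week after the booster. Mean ± SEM of 5 mice.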

BMDC [8] = experiment: Induction of mouse BMDC-mediated ovalbumin specific CD4+ T cell activation assessed as increase in IFN-gamma production at 10 uM incubated for 72 hrs by flow cytometric analysis; type: functional, cell-based; outline: as §2
[9] = target: T1, Nucleotide-binding oligomerization domain-containing protein 1 (Homo sapiens) (UniProt Q9Y239); experiment: Agonist activity at NOD1 in HEK-Blue hNOD2 cells assessed as increase in NFkappaB transactivation-mediated SEAP activity measured after 18 hrs by spectrophotometric method; type: cell-based; settings: HEK-Blue hNOD1, in the assay text read “HEK-Blue hNOD1 cells” for “HEK-Blue hNOD2 cells”
T1 sequence (whole entry): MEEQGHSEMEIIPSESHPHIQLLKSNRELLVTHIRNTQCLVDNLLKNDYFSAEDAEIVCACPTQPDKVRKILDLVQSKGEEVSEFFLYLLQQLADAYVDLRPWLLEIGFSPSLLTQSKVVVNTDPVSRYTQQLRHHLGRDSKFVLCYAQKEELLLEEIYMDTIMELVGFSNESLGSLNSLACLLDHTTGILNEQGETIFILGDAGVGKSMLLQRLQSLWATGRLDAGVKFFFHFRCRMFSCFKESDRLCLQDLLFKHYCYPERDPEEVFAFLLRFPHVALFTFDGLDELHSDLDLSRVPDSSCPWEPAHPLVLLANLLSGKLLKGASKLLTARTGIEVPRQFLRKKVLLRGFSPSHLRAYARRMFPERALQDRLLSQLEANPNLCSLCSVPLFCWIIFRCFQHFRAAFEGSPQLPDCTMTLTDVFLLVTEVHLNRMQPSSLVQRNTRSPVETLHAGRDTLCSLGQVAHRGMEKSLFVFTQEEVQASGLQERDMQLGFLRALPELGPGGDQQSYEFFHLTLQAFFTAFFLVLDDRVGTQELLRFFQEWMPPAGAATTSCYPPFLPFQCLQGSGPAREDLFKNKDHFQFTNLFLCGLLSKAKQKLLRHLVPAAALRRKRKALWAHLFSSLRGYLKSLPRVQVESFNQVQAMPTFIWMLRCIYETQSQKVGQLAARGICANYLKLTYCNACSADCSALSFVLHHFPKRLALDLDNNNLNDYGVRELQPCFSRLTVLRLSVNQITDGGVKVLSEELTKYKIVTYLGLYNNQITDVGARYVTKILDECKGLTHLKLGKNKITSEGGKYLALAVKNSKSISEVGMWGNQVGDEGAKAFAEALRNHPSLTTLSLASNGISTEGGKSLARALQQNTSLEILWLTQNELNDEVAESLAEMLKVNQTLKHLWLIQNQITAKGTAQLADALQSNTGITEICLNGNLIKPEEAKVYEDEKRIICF
Outline: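 Counter-screen in HEK-Blue NOD1 cells (HEK293 stably expressing human NOD1 plus an NF-κB-inducible SEAP reporter), seeded at 2.5 × 10^5 cells/mL in HEK-Blue detection medium. Compounds at 2 μM versus 0.1% DMSO vehicle, 18 h at 37 °C, 5% CO2. SEAP read as absorbance at 630 nm. Duplicates, at least two independent experiments.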

Mus musculus [10] = experiment: Immuno-adjuvant activity in NIH/OlaHsd mouse assessed as increase in ovalbumin specific IgG production in sera at 0.30 micromol administered subcutaneously on day 1 and as booster dose on day 21 with ovalbumin loaded neutral liposomes and measured 1 week post booster dose by ELISA; type: functional, organism-based; settings: dose 0.3 µmol, time 28.0 day; outline: as §3
BMDC [11] = experiment: Induction of mouse BMDC-mediated ovalbumin specific CD4+ T cell activation assessed as increase in IL-6 production at 10 uM incubated for 72 hrs by flow cytometric analysis; type: functional, cell-based; outline: as §2
PBMC [12] = experiment: Immunostimulatory activity in human PBMC cells assessed as increase in LPS-induced IL-8 production at 2 uM incubated for 18 hrs by flow cytometry analysis; type: functional, cell-based; outline: as §1
PBMC [13] = experiment: Immunostimulatory activity in human PBMC cells assessed as increase in LPS-induced TNF-alpha production at 2 uM incubated for 18 hrs by flow cytometry analysis; type: functional, cell-based; outline: as §1
BMDC [14] = experiment: Induction of mouse BMDC-mediated ovalbumin specific CD4+ T cell activation assessed as increase in IL-2 production at 10 uM incubated for 72 hrs by flow cytometric analysis; type: functional, cell-based; outline: as §2
PBMC [15] = experiment: Immunostimulatory activity in human PBMC cells assessed as increase in IL-8 production at 2 uM incubated for 18 hrs by flow cytometry analysis; type: functional, cell-based; outline: as §1
PBMC [16] = experiment: Immunostimulatory activity in human PBMC cells assessed as increase in IL-1beta production at 2 uM incubated for 18 hrs by flow cytometry analysis; type: functional, cell-based; outline: as §1
[17] = Cytotoxicity against HEK-Blue hNOD2 cells assessed as reduction in metabolic activity at 20 uM incubated for 18 hrs by MTS assay; type: toxicity, cell-based; settings: human, hek-blue hnod2, 18 h
Outline: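 HEK-Blue NOD2 cells, 40 000 per well, exposed to 20 μM compound or 0.1% DMSO for 18 h at 37 °C, 5% CO2. Metabolic activity measured by MTS (CellTiter 96 AQueous One) reagent. Duplicates, two independent biological replicates.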

PBMC [18] = experiment: Immunostimulatory activity in human PBMC cells assessed as increase in TNF-alpha production at 2 uM incubated for 18 hrs by flow cytometry analysis; type: functional, cell-based; outline: as §1
PBMC [19] = experiment: Immunostimulatory activity in human PBMC cells assessed as increase in IL-6 production at 2 uM incubated for 18 hrs by flow cytometry analysis; type: functional, cell-based; outline: as §1
Mus musculus [20] = experiment: Immuno-adjuvant activity in NIH/OlaHsd mouse assessed as increase in ovalbumin specific […] associated IgG1 production in sera at 0.15 micromol administered subcutaneously on day 1 and as booster dose on day 21 and 28 with ovalbumin loaded liposomes by ELISA; type: functional, organism-based; settings: dose 0.15 µmol, time 28.0 day
Outline: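 Groups of 5 female NIH/OlaHsd mice, 2.0–2.5 months old, immunized with ovalbumin-loaded liposomes (10 μg ovalbumin per dose) containing 0.15 μmol adjuvant per dose. Liposomes were neutral (PC–cholesterol 7:5), anionic (PC–cholesterol–dicetylphosphate 7:5:1) or mannosylated (PC–cholesterol–mannose-PEG-PA 7:5:0.5). Serum ovalbumin-specific IgG, IgG1 and IgG2a measured 1 week after the second booster. Mean ± SEM.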

Mus musculus [21] = experiment: Immuno-adjuvant activity in NIH/OlaHsd mouse assessed as increase in ovalbumin specific […] associated IgG1 production in sera at 0.30 micromol administered subcutaneously on day 1 and as booster dose on day 21 with ovalbumin loaded neutral liposomes and measured 1 week post booster dose by ELISA; type: functional, organism-based; settings: dose 0.3 µmol, time 28.0 day; outline: as §3

Row | Compound | Activity [9] | Activity (PBMC [1]) | Activity (PBMC [5]) | Activity (Mus musculus [7]) | Activity (Mus musculus [10]) | Activity (PBMC [12]) | Activity (PBMC [13]) | Activity (PBMC [15]) | Activity (PBMC [16]) | Activity [17] | Activity (PBMC [18]) | Activity (PBMC [19]) | Activity (Mus musculus [21]) | other results
1 | COc1cc(/C=C/C(=O)NCC(=O)N[C@H](C(=O)N[C@H](CCC(=O)OC2CCCC2)C(=O)OC2CCCC2)C(C)C)ccc1O | inactive | Active | Active | inactive | inactive | Active | Active | Active | Active | Non-Toxic | Active | Active |  | Activity (BMDC [2]): Active; Activity (BMDC [3]): Active; Activity (BMDC [4]): Active; Activity (BMDC [6]): Active; Activity (BMDC [8]): Active; Activity (BMDC [11]): Active; Activity (BMDC [14]): Active
2 | CC(=O)N[C@H]1C(O)O[C@H](CO)[C@@H](O)[C@@H]1O[C@H](C)C(=O)N[C@@H](C)C(=O)N[C@H](CCC(=O)O)C(N)=O (stereo partly specified) [MURAMYL DIPEPTIDE] | inactive | Active | Active |  |  | Active | Active | Active | Active | Non-Toxic | Active | Active |  | Activity (Mus musculus [20]): Active
3 | CCOC(=O)CC[C@@H](NC(=O)[C@@H](NC(=O)CNC(=O)/C=C/c1ccc(OC(C)=O)c(OC)c1)C(C)C)C(=O)OCC | inactive | Active | Active |  |  | Active | Active | Active | Active | Non-Toxic | Active | Active |  | 
4 | CCOC(=O)CC[C@@H](NC(=O)[C@@H](NC(=O)CNC(=O)/C=C/c1ccc(O)c(OC)c1)C(C)C)C(=O)OCC | inactive |  |  |  | Active |  |  |  |  | Non-Toxic |  |  | Active | 

More lines, main results first:

Row | Activity [9] | Compound | Activity (PBMC [1]) | Activity (PBMC [5]) | Activity (Mus musculus [7]) | Activity (Mus musculus [10]) | Activity (PBMC [12]) | Activity (PBMC [13]) | Activity (PBMC [15]) | Activity (PBMC [16]) | Activity [17] | Activity (PBMC [18]) | Activity (PBMC [19]) | Activity (Mus musculus [21]) | other results
5 | inactive | CCCCCCCCCCCC(=O)Oc1ccc(/C=C/C(=O)NCC(=O)N[C@H](C(=O)N[C@H](CCC(=O)OCC)C(=O)OCC)C(C)C)cc1OC | Active | Active | inactive |  | Active | Active | Active | Active | Non-Toxic | Active | Active |  | 
6 | inactive | CCCCCCCCCCCCCCCCCC(=O)Oc1ccc(/C=C/C(=O)NCC(=O)N[C@H](C(=O)N[C@H](CCC(=O)OCC)C(=O)OCC)[C@@H](C)O)cc1OC | Active | Active |  |  | Active | Active | inactive | inactive | Non-Toxic | inactive | inactive | inactive | 
